Measured values reported in ChEMBL document CHEMBL2321775, “Synthesis and biological characterization of new aminophosphonates for mitochondrial pH determination by (31)P NMR spectroscopy” (J Med Chem, 2013).

Experiments:
Liver [1] = test: Toxicity against Sprague-Dawley rat liver assessed as respiratory control ratio incubated for 1 hr followed by compound washout measured after 10 mins; type: tissue-based
In short: (§1)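 Livers perfused at 37 °C with 0.1 mM compound for 1 h, then 10 min cold KH washout. Mitochondria isolated in ice-cold 0.3 M sucrose by differential centrifugation for membrane potential measurement. RCR was taken as respiration with 0.5 mM ADP divided by respiration after ADP phosphorylation ended, in KH2PO4/EDTA/MOPS/MgCl2 with glutamate 20 mM and malate 1 mM, pH 7.2, 37 °C. Mean ± SD.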

Liver [2] = test: Toxicity against Sprague-Dawley rat liver assessed as mitochondrial membrane potential incubated for 1 hr followed by compound washout measured after 10 mins; type: tissue-based; in short: as §1
Liver [3] = test: Toxicity against Sprague-Dawley rat liver assessed as ATP content incubated for 1 hr followed by compound washout measured after 10 mins; type: tissue-based
In short: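 Rat livers perfused at 37 °C with KH buffer containing 0.1 mM compound for 1 h, then washed out for 10 min with cold KH. Organ freeze-clamped in liquid nitrogen and ATP measured enzymatically in perchloric extracts, given as μmol/g. Mean ± SD of 3−9 experiments.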

[4] = Drug uptake in Sprague-Dawley rat liver mitochondria incubated for 1 hr followed by compound washout measured after 10 mins; type: ADME
In short: (§2)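 Sprague−Dawley male rat livers (120−150 g) perfused via the portal vein, non-recirculating, at 37 °C with KH bicarbonate buffer (95% O2/5% CO2, pH 7.35) at 3 mL/min/g. After 30 min equilibration, 0.1 mM compound was given for 1 h, followed by a 10 min ice-cold KH washout. Liver homogenised in 0.25 M sucrose/10 mM HEPES pH 7.5; cytosol and mitochondria separated by differential centrifugation and levels reported as μmol/g. 3−9 experiments, mean ± SD.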

[5] = Drug uptake in Sprague-Dawley rat liver cytosol incubated for 1 hr followed by compound washout measured after 10 mins; type: ADME, tissue-based; in short: as §2
[6] = (§3) Cytotoxicity against mouse 3T3 cells assessed as cell viability after 3 hrs by spectrophotometric analysis; type: cell-based, NIH3T3; details: 3T3 cells (NIH3T3), read-out: LD50
In short: (§4)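 Confluent 3T3 fibroblasts (DMEM, 10% FCS, 37 °C, 5% CO2) were switched to phenol red-free DMEM with 1% glucose and exposed 3 h to compound at 0.01−5 mM final (0.1% DMSO). Cells were then given neutral red (50 μg/mL, 2% FCS MEM) for 2 h and read at 540 nm. LD50 and LD10 were taken from dose−response curves over 3−6 experiments.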

NIH3T3 [7] = test: as §3; type: cell-based; details: nih3t3, 3 h; in short: as §4
NIH3T3 [8] = test: Cytotoxicity against mouse 3T3 cells assessed as LDH release per mg of protein at LD10 concentration after 1 hr by spectrophotometric analysis; type: cell-based; details: nih3t3, 1 h
In short: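 LDH released into the supernatant was measured after 1 h with a kit and expressed per mg protein. Total LDH was obtained from a Triton X-100 (1%) lysis control. Means of 3−6 independent experiments.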

[9] = Toxicity against Chlamydomonas reinhardtii D66 assessed as loss of respiratory activity after 1 hr; details: Chlamydomonas reinhardtii D66 cells, read-out: LD50
In short: (§5)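 Cell wall-less C. reinhardtii D66 grown in Tris acetate phosphate medium to 1−5 × 10^6 cells/mL at 25 °C. Exposed 1 h at 25 °C to 0.01−1 mM compound (DMSO ≤0.1%), under saturating light for photosynthesis or in the dark for respiration. NaHCO3 added (1 mM), then O2 measured by Clark electrode against DMSO control. LD50 is the concentration giving 50% activity loss.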

[10] = Toxicity against Chlamydomonas reinhardtii D66 assessed as loss of photosynthetic activity after 1 hr; details: Chlamydomonas reinhardtii D66 cells, read-out: LD50; in short: as §5
[11] = Dissociation constant, pKa of the compound in Krebs-Henseleit buffer; type: physicochemical
In short: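 31P NMR titration at 25 °C in Krebs−Henseleit buffer, with shifts referenced to external phosphoric acid and a D2O capillary as lock. Diethoxyphosphoryl shift plotted against pH (range 1.5−12) and fitted to the Henderson−Hasselbalch equation by nonlinear regression. Three independent titrations per compound, mean ± SEM.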

Liver [12] = test: Metabolic stability in Sprague-Dawley rat liver incubated for 1 hr followed by compound washout measured after 10 mins by 31P-NMR analysis; type: ADME, tissue-based
[13] = Drug uptake in Sprague-Dawley rat liver cytosol incubated for 1 hr followed by compound washout measured after 10 mins by 31P-NMR analysis; type: ADME, tissue-based; in short: as §2
[14] = Drug uptake in Sprague-Dawley rat liver mitochondria incubated for 1 hr followed by compound washout measured after 10 mins by 31P-NMR analysis; type: ADME; in short: as §2

Row | Structure (SMILES) | Ratio (Liver [1]) | Activity (Liver [2]) [mV] | Activity (Liver [3]) [µmol/g] | Drug uptake [4] [µmol/g] | Drug uptake [5] [µmol/g] | CC50 at 3 h [6] [µM] | LD10 (NIH3T3 [7]) [mM] | Activity (NIH3T3 [8]) [IU] | LC50 at 1 h [9] [µM] | LC50 at 1 h [10] [µM] | pKa [11] | Stability (Liver [12]) | Drug uptake [13] | Drug uptake [14]
1 | CC(C)(C)/[N+]([O-])=C/c1ccccc1 | 5.5 | 178.9 | 2.11 | < 0.05 | 0.88 | 7200 | 4.1 | 14.2 | > 500 | > 500 | – | – | – | –
2 | CCCNC(C)(C)P(=O)(OCC)OCC | 5.9 | 181.3 | 2.33 | < 0.05 | 0.56 | – | 76 | 11.9 | – | – | 6.99 | – | – | –
3 | CCOP(=O)(OCC)C1(C)CCCN1 (stereo not drawn) | – | – | – | – | – | – | 78 | 13.1 | > 1000 | > 1000 | 7.01 | – | – | –
4 | CC(C)(C)/[N+]([O-])=C/c1ccc(OCCCC[P+](c2ccccc2)(c2ccccc2)c2ccccc2)cc1.[Br-] | 4.7 | 170.7 | 1.95 | 1.95 | 0.12 | 200 | 0.05 | 49.7 | 50 | 100 | – | Stable | Not Active | Active
5 | CCOP(=O)(OCC)C(C)(C)NCCCC[P+](c1ccccc1)(c1ccccc1)c1ccccc1.[Br-] | – | – | – | – | – | 700 | 0.4 | 10.2 | 400 | 500 | 5.9 | – | – | –
6 | CCOP(=O)(OCC)C(C)(C)NCCCCCC[P+](c1ccccc1)(c1ccccc1)c1ccccc1.[Br-] | 5.7 | 174.2 | 2.29 | 1.55 | 0.93 | 600 | 0.2 | 14.9 | 100 | 250 | 6.53 | – | – | –
7 | CCOP(=O)(OCC)C(C)(C)NCCCCCCCC[P+](c1ccccc1)(c1ccccc1)c1ccccc1.[Br-] | 5.2 | 171.9 | 2.08 | 1.32 | 0.64 | 300 | 0.15 | 17.7 | 75 | 100 | 6.94 | Stable | Active | Active
8 | CCOP(=O)(OCC)C(C)(C)NCCCCCCCCCCCC[P+](c1ccccc1)(c1ccccc1)c1ccccc1.[Br-] | – | – | – | – | – | 100 | 0.05 | 44.7 | < 25 | < 25 | 6.85 | – | – | –
9 | CCOP(=O)(OCC)C(C)(CCC[P+](c1ccccc1)(c1ccccc1)c1ccccc1)NCC(C)C.[Br-] (racemic) | – | – | – | – | – | 700 | 0.5 | 12.9 | 300 | 300 | 5.39 | – | – | –
10 | CCOP(=O)(OCC)C(NCCCC[P+](c1ccccc1)(c1ccccc1)c1ccccc1)C(C)C.[Br-] (racemic) | – | – | – | – | – | 600 | 0.3 | 10.7 | 150 | 250 | 5.47 | – | – | –
11 | CCOP(=O)(OCC)C(NCCCCCC[P+](c1ccccc1)(c1ccccc1)c1ccccc1)C(C)C.[Br-] (racemic) | – | – | – | – | – | 500 | 0.2 | 15.9 | 130 | 130 | 5.99 | – | – | –
12 | CCOP(=O)(OCC)C(NCCCCCCCC[P+](c1ccccc1)(c1ccccc1)c1ccccc1)C(C)C.[Br-] (racemic) | – | – | – | – | – | 300 | 0.05 | 49.4 | 25 | 25 | 6.23 | – | – | –
13 | CCOP(=O)(OCC)C(NCCCCCCCCCCCC[P+](c1ccccc1)(c1ccccc1)c1ccccc1)C(C)C.[Br-] (racemic) | – | – | – | – | – | 20 | 0.01 | 52.7 | < 10 | < 10 | 6.38 | – | – | –
14 | CCOP(=O)(OCC)C(NCCCCCC[P+](c1ccccc1)(c1ccccc1)c1ccccc1)C(C)(C)C.[Br-] (racemic) | – | – | – | – | – | 300 | 0.2 | 16.7 | – | – | 5.63 | – | – | –
15 | CCOP(=O)(OCC)C(C)(N)CCC[P+](c1ccccc1)(c1ccccc1)c1ccccc1 (racemic) | – | – | – | – | – | – | – | – | – | – | 5.13 | – | – | –
